Assay results from ChEMBL document CHEMBL1212693, “Dorsomorphin inhibits BMP signals required for embryogenesis and iron metabolism” (Nat Chem Biol, 2008).
Active and inactive are the calls of the source. The rule behind the calls is not given here.

Key:
Hep 3B2 = experiment: Inhibition of BMPR1-mediated Id1 mRNA expression in IL6-stimulated human Hep3B cells at 10 uM treated 30 mins before IL6 challenge measured after 6 hrs by qRT-PCR analysis; assay type: cell-based
Summary of the method: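 Hep3B cells were grown in α-MEM with 10% FBS, then incubated 6 h in α-MEM with 1% fetal calf serum, with or without dorsomorphin and human IL-6 (100 ng ml−1). RNA was Trizol-extracted. Id1 mRNA was measured by qRT-PCR, normalized to 18S rRNA or β-actin mRNA. Triplicate measurements, mean ± s.d.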

Mus musculus [1] = experiment: Inhibition of iron-dextran conjugate-induced Smad-8 phosphorylation in C57BL/6 mouse at 23 ug/g, iv after 1 hr; assay type: functional, organism-based
Danio rerio [2] = experiment: Inhibition of iron-dextran conjugate-induced Smad-1 phosphorylation in zebrafish at 23 ug/g, iv after 1 hr relative to control; assay type: functional
Danio rerio [3] = experiment: Inhibition of iron-dextran conjugate-induced Smad-5 phosphorylation in zebrafish at 23 ug/g, iv after 1 hr relative to control; assay type: functional
Mus musculus [4] = species: Mus musculus; experiment: Inhibition of BMPR1-mediated Smad-8 phosphorylation in BMP4-stimulated mouse PASMC at 100 to 200 ng/ml treated 30 mins before BMP4 challenge measured after 30 mins by immunoblot analysis
Summary of the method: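 Mouse PASMCs were held 24 h in RPMI with 0.5% FCS. They were preincubated 30 min with test agent, noggin or vehicle, then exposed to recombinant BMP4 for 30 min. SDS lysates were immunoblotted for phospho-SMAD1/5/8 and bands quantified by phosphorimager. Dose-dependence was fitted as a Hill plot.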

Mus musculus [5] = species: Mus musculus; experiment: Inhibition of BMPR1-mediated Smad-8 phosphorylation in BMP4-stimulated mouse PASMC at 4 uM treated 30 mins before BMP4 challenge measured after 30 mins by immunoblot analysis
Summary of the method: (§1)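 Wild-type mouse PASMCs were kept in RPMI with 0.5% FCS for 24 h. They were preincubated with compound or vehicle for 30 min, then stimulated for 30 min with recombinant BMP2, BMP4, BMP6 or BMP7 at 10 ng ml−1. Lysates in SDS buffer were immunoblotted with anti-phospho-SMAD1/5/8. Total SMAD1 and α-tubulin served as loading controls, and bands were quantified by phosphorimager.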

Mus musculus [6] = species: Mus musculus; experiment: Inhibition of BMPR1-mediated Smad-8 phosphorylation in BMP2-stimulated mouse PASMC at 4 uM treated 30 mins before BMP2 challenge measured after 30 mins by immunoblot analysis; summary of the method: as §1
Mus musculus [7] = species: Mus musculus; experiment: Inhibition of BMPR1-mediated Smad-5 phosphorylation in BMP7-stimulated mouse PASMC at 4 uM treated 30 mins before BMP7 challenge measured after 30 mins by immunoblot analysis; summary of the method: as §1
Mus musculus [8] = species: Mus musculus; experiment: Inhibition of BMPR1-mediated Smad-5 phosphorylation in BMP2-stimulated mouse BMPR2 deficient PASMC at 4 uM treated 30 mins before BMP2 challenge measured after 30 mins by immunoblot analysis
Mus musculus [9] = species: Mus musculus; experiment: Inhibition of BMPR1-mediated Smad-1 phosphorylation in BMP6-stimulated mouse BMPR2 deficient PASMC at 4 uM treated 30 mins before BMP6 challenge measured after 30 mins by immunoblot analysis
Summary of the method: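 PASMCs (wild-type or BMPR-II–deficient) were kept 24 h in RPMI with 0.5% FCS, preincubated 30 min with compound or vehicle, then stimulated 30 min with recombinant BMP (10 ng ml−1). Extracts in SDS-lysis buffer were immunoblotted for phospho-SMAD1/5/8, with total SMAD1 and α-tubulin as loading controls. Bands were quantitated by phosphorimager.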

Mus musculus [10] = species: Mus musculus; experiment: Inhibition of BMPR1-mediated Smad-5 phosphorylation in BMP7-stimulated mouse BMPR2 deficient PASMC at 4 uM treated 30 mins before BMP7 challenge measured after 30 mins by immunoblot analysis
Mus musculus [11] = species: Mus musculus; experiment: Inhibition of ALK6-mediated Smad-1 phosphorylation in BMPR2 deficient mouse PASMC at 10 uM by immunoblot analysis
Summary of the method: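 BMPR-II–deficient mouse PASMCs (RPMI, 10% FBS) transiently transfected with constitutively active ALK2, ALK3 or ALK6 cDNA, or plasmid-only control. Incubated with or without compound (10 µM). Extracts lysed in SDS buffer, run on SDS-PAGE and immunoblotted for phospho-SMAD1/5/8; quantitated by phosphorimager.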

Mus musculus [12] = species: Mus musculus; experiment: Inhibition of ALK3-mediated Id1 promoter activity in BMPR2 deficient mouse PASMC at 10 uM by immunoblot analysis
Summary of the method: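 BMPR-II–deficient mouse PASMCs at 50% confluence co-transfected with Id1 promoter firefly luciferase (BRE-Luc, 0.3 µg), caALK2, caALK3 or caALK6 (0.6 µg), and pRL-TK Renilla (0.2 µg). Compound (4–10 µM) or vehicle added 1 h after transfection. Activity read as firefly/Renilla ratio by dual luciferase assay; n = 3, mean ± s.d.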

HepG2 = experiment: Inhibition of hepcidin mRNA expression in human HepG2 cells at 10 uM […] by qRT-PCR analysis relative to control; assay type: functional
Danio rerio [13] = species: Danio rerio; experiment: Inhibition of BMPR1 in zebrafish assessed as penetrance of normal embryonic axis dorsalization at 10 uM treated at 2 to 8 hrs post-fertilization measured at 48 hrs; set-up: scale not given: the % may be the effect or the level left
Danio rerio [14] = species: Danio rerio; experiment: Inhibition of BMPR1 in zebrafish assessed as penetrance of mild embryonic axis dorsalization at 10 uM treated at 2 to 8 hrs post-fertilization measured at 48 hrs; set-up: scale not given: the % may be the effect or the level left
Summary of the method: (§2)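 Compound added at the stated times and concentrations. Gross morphology scored visually at up to 48 h.p.f. for dorsalization of the embryonic axis.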

Danio rerio [15] = species: Danio rerio; experiment: Inhibition of BMPR1 in zebrafish assessed as severity of embryonic axis dorsalization at 10 uM treated at 4 to 8 hrs post-fertilization measured at 48 hrs; set-up: scale not given: the % may be the effect or the level left
Danio rerio [16] = species: Danio rerio; experiment: Inhibition of BMPR1 in zebrafish assessed as penetrance of mild embryonic axis dorsalization at 0.2 uM treated at 3 hrs post-fertilization measured at 48 hrs; set-up: scale not given: the % may be the effect or the level left; summary of the method: as §2
Danio rerio [17] = species: Danio rerio; experiment: Inhibition of BMPR1 in zebrafish assessed as penetrance of moderate embryonic axis dorsalization at 0.5 uM treated at 3 hrs post-fertilization measured at 48 hrs; set-up: scale not given: the % may be the effect or the level left; summary of the method: as §2
Danio rerio [18] = species: Danio rerio; experiment: Inhibition of BMPR1 in zebrafish assessed as penetrance of mild embryonic axis dorsalization at 10 uM treated at 3 hrs post-fertilization measured at 48 hrs; set-up: scale not given: the % may be the effect or the level left; summary of the method: as §2
Danio rerio [19] = species: Danio rerio; experiment: Inhibition of BMPR1 in zebrafish assessed as increase in pax2a expression at 10 uM treated at 12 hrs post-fertilization measured at 48 hrs
Danio rerio [20] = species: Danio rerio; experiment: Inhibition of BMPR1 in zebrafish assessed as penetrance of mild embryonic axis dorsalization at 10 uM treated continuously from 4 hrs post-fertilization measured after 48 hrs; set-up: scale not given: the % may be the effect or the level left; summary of the method: as §2
Danio rerio [21] = species: Danio rerio; experiment: Inhibition of BMPR1 in zebrafish assessed as severity of embryonic axis dorsalization at 10 uM treated continuously from 2 hrs post-fertilization measured after 48 hrs; set-up: scale not given: the % may be the effect or the level left
Danio rerio [22] = species: Danio rerio; experiment: Inhibition of BMPR1 in zebrafish assessed as penetrance of normal embryonic axis dorsalization at 10 uM treated continuously from 8 hrs post-fertilization measured at 48 hrs; set-up: scale not given: the % may be the effect or the level left
Danio rerio [23] = species: Danio rerio; experiment: Inhibition of BMPR1 in zebrafish assessed as severity of embryonic axis dorsalization at 10 uM treated continuously from 10 hrs post-fertilization measured at 48 hrs; set-up: scale not given: the % may be the effect or the level left

c1cc(-c2cnn3cc(-c4ccc(OCCN5CCCCC5)cc4)cnc23)ccn1 [DORSOMORPHIN]
inhibition (Hep 3B2): Active | inhibition (Mus musculus [1]): Active | fold change (FC) (Danio rerio [2]): 3 | fold change (FC) (Danio rerio [3]): 3 | inhibition (Mus musculus [4]): Active | inhibition (Mus musculus [5]): Active | inhibition (Mus musculus [6]): Active | inhibition (Mus musculus [7]): Active | inhibition (Mus musculus [8]): Active | inhibition (Mus musculus [9]): Active | inhibition (Mus musculus [10]): Active | inhibition (Mus musculus [11]): Active | inhibition (Mus musculus [12]): Dose-dependent effect | fold change (FC) (HepG2): 50 | Activity (Danio rerio [13]): 0% | Activity (Danio rerio [14]): 0% | Activity (Danio rerio [15]): 0% | Activity (Danio rerio [16]): 0% | Activity (Danio rerio [17]): 0% | Activity (Danio rerio [18]): 3% | Activity (Danio rerio [19]): Active | Activity (Danio rerio [20]): 0% | Activity (Danio rerio [21]): 100% | Activity (Danio rerio [22]): 15% | Activity (Danio rerio [23]): 0%
